Compound activity as filed in PubChem BioAssay.
An excerpt weighted towards active compounds, which were near 3.1% of everything screened.
HIF activator: HIF pathway transcriptional activation | activation, % at 7.5 µM (by protocol) | U2OS HRE-luciferase reporter, luminescence; normalized: DMSO 0%, desferrioxamine 100% | hit rate 0.32% among 300,000;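 active = mean activation of at least 10% of the iron chelator positive control signal, with at least half of replicates also reaching 10%; inconclusive = mean and replicate majority disagree about reaching 10%; inactive = mean and most replicates under 10%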
Beta cell apopt: blocks beta cell apoptosis; hit rate 0.8% among 300,000; protection from apoptosis, % (test concentration not listed); INS-1E cytokine-induced death, ATP luminescence, 48 h; percent of positive-control rescue, neutral wells zero;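 active = Every replicate reaches about 75%, or at least half do and their mean reaches it too, limit read from the data; inconclusive = At least half of replicates reach the limit but their mean does not; inactive = Under half of replicates reach the limit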;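 also: higher means more ATP so stronger rescue from cytokine killing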
Calb FLC: C. albicans growth modulation with fluconazole; AID 1979; hit rate 0.57% among 300,000; C. albicans CaCi-2 (fluconazole-resistant clinical isolate) + fluconazole, Alamar Blue growth, 48 h; growth inhibition, % (concentration not given with the values);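 active = growth inhibition above about 58% in most replicates, limit read from the data, passing the limit was not always enough; inconclusive = exactly half the replicates above a set limit; inactive = most replicates below a set limit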;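 also: all wells also contain fluconazole at 8 µg/ml as a sub-toxic cotreatment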
T cruzi repl: blocks replication of Trypanosoma cruzi | T. cruzi beta-gal in NIH3T3, luminescence, 90 h | inhibition, % (test concentration not listed) | hit rate 1.4% among 300,000;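 active = mean inhibition across valid replicates above about 55%, limit read from the data; inconclusive = mean below that limit but half or more replicates reach it; inactive = mean below it, under half of replicates reach it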;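 also: signal also drops with host cell toxicity which is not excluded here; higher percent means less beta-gal luminescence so fewer parasites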
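Read-out: Parasite load inhibition, % | Test system: Mouse NIH/3T3 fibroblasts infected with β-gal-expressing T. cruzi Tulahuen C4 | Amount: 5,000 cells/well | Medium: DMEM, 2% fetal bovine serum | Signal: GalScreen β-gal luminescence, detergent lysis, 60 min | Timing: 3 h attach, ≥90 h co-culture | Also added: Tulahuen C4 trypomastigotes, 5000/well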
PolyA inh: blocks polyadenylation in yeast reporter cells; activity score, % at 12 µM; S. cerevisiae SKY197-pL101 polyadenylation reporter, beta-gal luminescence; efflux-impaired pdr1/pdr3 knockout yeast; score 100 = 6 SD above DMSO; AID 1875; hit rate 0.02% among 300,000;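 active = lowest replicate activity score at least 50, where 100 means six control SD above control mean; inconclusive = lowest score under 50 but half or more replicates reach 50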;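 also: yeast exposed to compound for 9 h at 30 °C; higher score means more reporter readthrough which indicates perturbed polyadenylation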
CSC inhib: blocks cancer stem cells; cancer stem cell-like cells viability, luminescence; inhibition, % at 7.5 µM; hit rate 1.1% among 300,000; in the data active = inhibition above about 75%; inconclusive = no clear call, values can overlap the other calls; tested in HMLE shEcad cells
A number is an active result; – = inactive; ? = inconclusive; · = no result given.

SMILES	HIF activator	Beta cell apopt	Calb FLC	T cruzi repl	PolyA inh	CSC inhib
O=C(C1CCCN(Cc2ccc(Cl)cc2)C1)N1CCCCC1 (stereo not drawn)	–	–	–	57	–	–
O=C(COc1ccccc1C(=O)NCc1ccccn1)Nc1ccc(Br)cc1	–	–	–	–	–	·
O=C(c1ccc(F)cc1)N1CCC(C(=O)N2CCN(c3ncccn3)CC2)CC1	·	–	·	·	·	–
Cc1cc(C)cc(NC(=O)c2cccc(NC(=O)c3ccco3)c2)c1	53	–	–	–	–	–
CCCCCCC[C@@H](C/C=C/CCC(=O)N(C)C/C(=C/Cl)C/C(=C\C(=O)N1CC(OC)=CC1=O)OC)OC	·	–	·	·	·	140
CC(C)=NOC(=O)c1c(C)noc1-c1snnc1C	60	–	–	–	–	–
Cc1cc(C)c(S(=O)(=O)c2cccc(Br)c2C)c(Cl)n1	–	–	–	–	–	–
CC(=O)N1c2ccc(S(=O)(=O)NCCC(=O)Nc3ccc(F)cc3)cc2CC1C (stereo not drawn)	–	–	–	–	–	–
COc1cc(/C=N/NC(=O)c2ccoc2C)ccc1O	–	–	–	–	–	–
Cc1cc(OC(C)C(=O)N(Cc2ccco2)C2CCS(=O)(=O)C2)ccc1Cl (stereo not drawn)	–	–	–	–	–	–
CC1=CC(=O)C(C(C)C)=C/C1=N/OS(=O)(=O)c1ccccc1	–	105.3	?	–	–	?
CC1CCN(CCCNC(=O)C2CCN(S(=O)(=O)N3CCC4(CC3)OCCO4)CC2)CC1	–	–	–	–	–	–
CN(C)CCN(C(=O)CN1C(=O)c2ccccc2C1=O)c1nc2cc3c(cc2s1)OCO3	–	–	–	–	–	–
COc1ccc(CC(=O)Nc2nc(-c3ccncc3)cs2)cc1	–	–	–	67	–	–
O=c1c2ccccc2nc(COc2ccccc2)n1/N=C/c1cc([N+](=O)[O-])ccc1O	11.2	79.1	–	–	–	75.5
CCOC(=O)/C=C/C(=O)OCC(=O)NCc1ccccc1	–	–	·	–	·	–
CCCCCc1cc(=O)oc2c(C(CCN3CCCCC3)c3cc(OC)c(OC)c(OC)c3)c(OC)cc(OC)c12 (stereo not drawn)	–	–	–	–	–	78.8
N#CCCN(C(=O)COC(=O)CCc1nc2ccccc2c(=O)[nH]1)c1ccc(F)cc1	·	–	·	·	·	–
Cc1nn(-c2ccccc2)c(Cl)c1/C=N/NC(=O)CNC(=O)c1ccccc1Cl	–	–	–	–	–	–
C/C(=N\NC(=O)c1cc(-c2cccs2)nc2ccccc12)c1ccccn1	–	102	95	–	–	136
N=C1/C(=C\c2ccc(SCc3ccccc3)o2)C(=O)N=C2SC(CC(=O)N3CCOCC3)=NN12	–	–	–	–	–	–
Cc1cc(C)c(C#N)c(SCC(=O)Nc2nnc(-c3ccccc3)s2)n1	–	–	?	55.0	–	–
CCCCCCSc1ccc([C@H]2N[C@@](C)(C(=O)OC)[C@H]3C(=O)N(CC)C(=O)[C@@H]23)cc1	–	–	–	–	–	77.6
O=C(OCc1ccccc1)c1cn(-c2ccccc2)nc1-c1ccncc1	–	·	–	56.6	–	–
COc1ccc(CN2CCCC(N3CCN(c4cccc(Cl)c4)CC3)C2)cc1OC (stereo not drawn)	–	–	–	56	–	–
SMILES	HIF activator	Beta cell apopt	Calb FLC	T cruzi repl	PolyA inh	CSC inhib
CN(Cc1ccc(Cl)cc1Cl)C(=O)c1cccc(S(=O)(=O)N2CCN(c3ccccc3)CC2)c1	–	·	–	60	–	–
CC(C)Cn1c(N)c(C(=O)COC(=O)/C=C/c2ccccc2)c(=O)n(C)c1=O	–	·	–	–	–	–
CC(NC(=O)CN1C(=O)NC(Cc2ccccc2)(Cc2ccccc2)C1=O)C12CC3CC(CC(C3)C1)C2 (stereo not drawn)	–	–	–	61	–	–
Cc1ccccc1Nc1c(N)c(=O)oc2ccccc12	–	–	–	–	–	·
Cc1cccc(CN2C(=O)[C@H]3Cc4c([nH]c5ccccc45)C(C)(C)N3C2=O)c1	–	–	–	–	–	–
Cn1cc(C(=O)NC2CCCCC2)c(=O)c2cc(S(=O)(=O)N3CCOCC3)ccc21	–	–	–	–	–	–
NC(=S)N/N=C/c1ccccc1OCc1cccc(Cl)c1	–	–	–	62	–	–
CCc1ccc(-c2nc(CN3CCCC(C(=O)NCCc4ccc(OC)c(OC)c4)C3)c(C)o2)cc1 (stereo not drawn)	–	–	–	59.1	–	–
Cn1c(=O)cc(OCCCC(=O)Nc2ccc3c(c2)OCCO3)c2ccccc21	–	–	–	–	–	–
Cc1cc(-n2c(C)cc(C(=O)CCl)c2C)no1	–	–	–	79.2	–	–
Nc1c2c(nc3sc4c(c13)CCCCC4)CCCCC2	–	–	95	–	–	–
CC(C)(C)OC(=O)C(C)(C)Sc1nnc(N)s1	–	–	–	–	–	–
